According to PubChem BioAssay AID623951 (Broad Institute, 2012):

Each compound was assayed against PvdQ acyl-homoserine lactone acylase (Pseudomonas aeruginosa LESB58) (assay: PvdQ acylase enzyme activity blockers – biochemical, fluorescence, plate reader, dry powder samples, dose response (AID 623951)). Conditions: purified PvdQ, 4-MU laurate hydrolysis.
Outline: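 Assay system: Purified Pseudomonas aeruginosa PvdQ acylase enzyme | Buffer or medium: Tris pH 8.0, NaCl, TCEP, Triton X-100 | Reagent: 4-methylumbelliferone laurate substrate at 0.8 mM final | Incubation: 30 min pre-incubation, 60 min reaction, RT | Detection: Fluorescence, ex 303–367 nm, em 440–460 nm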

SMILES | AC50
CCCCC(C#N)c1ccc(F)cc1 (stereo unspecified) | 20.2 nM
CCCCC(C#N)c1ccc(Cl)cc1Cl (stereo unspecified) | 75.6 nM
N#CC(c1ccc(C(F)(F)F)cc1)c1ccc(C(F)(F)F)c(Cl)n1 (stereo unspecified) | 1390 nM
Cc1ccc(C(C#N)c2ccccc2OC(F)(F)F)nc1C#N (stereo unspecified) | 467 nM
N#CC(c1ccc(C(F)(F)F)c(Cl)n1)c1ccc(Cl)cc1F (stereo unspecified) | 802 nM
Cc1ccc(C(C#N)c2ccc(Cl)cc2)nc1C#N (stereo unspecified) | 221 nM
CC(C)CC(C#N)c1ccc(Cl)cc1 (stereo unspecified) | 121 nM
N#CC(c1ccc(F)cc1)c1cccc(C(F)(F)F)n1 (stereo unspecified) | 11.7 nM
N#CC(c1ccc(C(F)(F)F)c(Cl)n1)c1ccccc1OC(F)(F)F (stereo unspecified) | 433 nM
CCCCC(C#N)c1ccc(C(F)(F)F)cc1 (stereo unspecified) | 182 nM
N#Cc1cccc(C(C#N)c2ccc(Cl)cc2Cl)n1 (stereo unspecified) | 380 nM
N#CC(c1ccc(Cl)cc1Cl)c1ncccc1Cl (stereo unspecified) | 279 nM
CCCCC(C#N)c1ccc(Cl)cc1F (stereo unspecified) | 457 nM
N#Cc1cccc(C(C#N)c2ccc(Cl)cc2F)n1 (stereo unspecified) | 140 nM
COc1cccc(C(C#N)c2ccc(F)cc2)n1 (stereo unspecified) | 240 nM
N#Cc1ccc(C(C#N)c2ccc(Cl)cc2Cl)nc1 (stereo unspecified) | 2700 nM
N#CC(c1ccc(C(F)(F)F)cc1)c1cccc(C(F)(F)F)n1 (stereo unspecified) | 43.4 nM
N#CC(c1cccc(C(F)(F)F)n1)c1ccc(Cl)cc1F (stereo unspecified) | < 3 nM

Results, then the compound that gave them:

AC50 | SMILES
1340 nM | N#Cc1cccc(C(C#N)c2ccccc2OC(F)(F)F)n1 (stereo unspecified)
118 nM | CCCCC(C#N)c1ccc(Cl)cc1 (stereo unspecified)
99.4 nM | CCCC(C#N)c1ccc(Cl)cc1 (stereo unspecified)
5630 nM | CC(C#N)(c1ccc(Cl)cc1)c1ccc(C(F)(F)F)cn1 (stereo unspecified)
11.1 nM | N#CC(c1ccc(Cl)cc1)c1cccc(C(F)(F)F)n1 (stereo unspecified)
62.8 nM | N#CC(c1ccc(Cl)cc1)c1ccc(Cl)cn1 (stereo unspecified)
138 nM | Cc1cccc(C(C#N)c2ccc(Cl)cc2)n1 (stereo unspecified)
287 nM | N#CC(c1ccc(C(F)(F)F)cc1)c1cccc(Cl)n1 (stereo unspecified)
138 nM | N#Cc1cccc(C(C#N)c2ccc(Cl)cc2)n1 (stereo unspecified)
2660 nM | N#Cc1ccc(C(C#N)c2ccc(Cl)cc2)nc1 (stereo unspecified)
271 nM | Cc1ccc(C(C#N)c2ccc(Cl)cc2)nc1 (stereo unspecified)
5.76 nM | N#CC(c1ccc(Cl)cc1)c1ncccc1Cl (stereo unspecified)
203 nM | N#CC(c1cccc(Cl)n1)c1ccc(Cl)cc1Cl (stereo unspecified)
414 nM | N#CC(c1ccc(Cl)cc1)c1ccc(C(F)(F)F)c(Cl)n1 (stereo unspecified)
831 nM | N#CC(c1ccc(C(F)(F)F)c(Cl)n1)c1ccc(Cl)cc1Cl (stereo unspecified)
1530 nM | N#CC(c1cccc(C(F)(F)F)n1)c1ccccc1OC(F)(F)F (stereo unspecified)
398 nM | N#CC(c1ccc(F)cc1)c1ccc(C(F)(F)F)c(Cl)n1 (stereo unspecified)
142 nM | Cc1ccc(C(C#N)c2ccc(F)cc2)nc1C#N (stereo unspecified)
936 nM | N#CC(c1cccc(Cl)n1)c1ccccc1OC(F)(F)F (stereo unspecified)
1300 nM | CCCCC(C#N)c1ccccc1OC(F)(F)F (stereo unspecified)
77 nM | N#CC(c1cccc(Cl)n1)c1ccc(Cl)cc1F (stereo unspecified)
258 nM | N#CC(CC1CC1)c1ccc(Cl)cc1 (stereo unspecified)
546 nM | N#CC(c1ccc(Cl)cc1)c1ccc(C(F)(F)F)cn1 (stereo unspecified)
